From ChEMBL document CHEMBL1157379, “Transcriptional response of Candida parapsilosis following exposure to farnesol” (2007)
Activity calls are given as the source filed them. The rule behind the calls is not given here.

Columns and labels:
[1] = tested on: Candida parapsilosis; assay: Reduction in GCN3 gene expression in Candida parapsilosis CLIB214 by RT-PCR; type: functional
Method in brief: (§1)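 Cultures in YPD at 30°C, diluted to A600 0.2; 50 μM farnesol (final) or methanol added at 4 h, RNA harvested 2 h later. RT-PCR: 95°C hot start 1 min 30 s, then 26 cycles (95°C 40 s, 55°C 2 min, 72°C 3 min), final 72°C 5 min; each gene signal normalized to ACT1.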

[2] = tested on: Candida parapsilosis; assay: Decrease in CGD gene ortholog accession number orf19.409 expression in Candida parapsilosis CLIB214 at 50 uM after 2 hrs by microarray based transcriptional profiling relative to control; type: functional
Method in brief: (§2)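 Cells in YPD at 30°C treated with 50 μM farnesol at 4 h, with a methanol control. RNA harvested 2 h later and kept only if 28S/18S ratio was 1.6–2.2 with no degradation. 25 μg total RNA oligo-dT primed and labeled with Cy3/Cy5-dCTP. Labeled cDNA hybridized about 16 h at 42°C to duplicate-spotted 68-mer oligo arrays. Six individual comparisons analyzed statistically.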

[3] = tested on: Candida parapsilosis; assay: Antifungal activity against Candida parapsilosis CLIB214 assessed as growth inhibition at 10 to 20 uM added 4 hrs after […] growth; type: functional, organism-based
[4] = tested on: Candida parapsilosis; assay: Antifungal activity against Candida parapsilosis CLIB214 assessed as growth inhibition at 50 uM after 4 hrs; type: functional; details: CLIB214, 4 h
Method in brief: (§3)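 C. parapsilosis CLIB214 grown overnight in YPD at 30°C, diluted to A600 0.2 in fresh YPD, grown 4 h (A600 0.8), then farnesol added at final 10, 20, 50 or 100 μM from a 40 mM methanol stock. Methanol-only controls. Growth followed by A600 or by cell counting with a particle counter.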

[5] = tested on: Candida parapsilosis; assay: Increase in ARP3 gene expression in Candida parapsilosis CLIB214 at 50 uM after 2 hrs by microarray based transcriptional profiling relative to control; type: functional
Method in brief: (§4)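 Strain CLIB214 grown overnight in YPD at 30°C, diluted to A600 0.2 in fresh YPD at 30°C. After 4 h (A600 0.8), farnesol (40 mM methanol stock) added to 50 μM final, or an equal methanol volume as control; cells harvested 2 h later. RNA was accepted only with a 28S/18S ratio of 1.6–2.2. Cy3/Cy5-dCTP-labelled cDNA was made from 25 μg total RNA. Hybridisation was to duplicate-spotted 68-mer oligo arrays (3,849 genes) at 42°C for about 16 h. Six individual comparisons.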

[6] = tested on: Candida parapsilosis; assay: Antifungal activity against Candida parapsilosis CLIB214 assessed as growth inhibition at 50 uM added after 2 hrs of bacterial growth measured after 4 hrs; type: functional; details: Lodderomyces parapsilosis
Method in brief: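 Overnight YPD culture at 30°C diluted to A600 0.2 in YPD. Farnesol added to 50 μM final at 2, 4, 6 or 8 h of growth (A600 about 0.8 at 4 h, 2.3 at 6 h, 6 at 8 h). Growth compared with methanol controls by A600 or cell counts.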

[7] = tested on: Candida parapsilosis; assay: Increase in PLB3 gene expression in Candida parapsilosis CLIB214 at 50 uM after 2 hrs by microarray based transcriptional profiling relative to control; type: functional
Method in brief: (§5)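 Strain grown overnight in YPD at 30°C, diluted to A600 0.2 in YPD at 30°C; farnesol (40 mM methanol stock) added at 4 h (A600 0.8), final 50 μM; methanol-only control. Cells collected 2 h later for RNA. Labelled cDNA from 25 μg total RNA (Cy3/Cy5-dCTP) hybridized to 68-mer oligo arrays at 42°C ~16 h; six individual comparisons analysed statistically.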

[8] = tested on: Candida parapsilosis; assay: Increase in GenBank accession number NP_983467.1 expression in Candida parapsilosis CLIB214 at 50 uM after 2 hrs by microarray based transcriptional profiling relative to control; type: functional; method in brief: as §5
[9] = tested on: Candida parapsilosis; assay: Decrease in RLM1 gene expression in Candida parapsilosis CLIB214 at 50 uM after 2 hrs by microarray based transcriptional profiling relative to control; type: functional; method in brief: as §4
[10] = tested on: Candida parapsilosis; assay: Decrease in CGD gene ortholog accession number orf19.1608 expression in Candida parapsilosis CLIB214 at 50 uM after 2 hrs by microarray based transcriptional profiling relative to control; type: functional; method in brief: as §2
[11] = tested on: Candida parapsilosis; assay: Decrease in CGD gene ortholog accession number orf19.2697 expression in Candida parapsilosis CLIB214 at 50 uM after 2 hrs by microarray based transcriptional profiling relative to control; type: functional; method in brief: as §2
[12] = tested on: Candida parapsilosis; assay: Increase in GAR1 gene expression in Candida parapsilosis CLIB214 at 50 uM after 2 hrs by microarray based transcriptional profiling relative to control; type: functional; method in brief: as §5
[13] = tested on: Candida parapsilosis; assay: Decrease in CGD gene ortholog accession number orf19.4210 expression in Candida parapsilosis CLIB214 at 50 uM after 2 hrs by microarray based transcriptional profiling relative to control; type: functional; method in brief: as §2
[14] = tested on: Candida parapsilosis; assay: Increase in CGD gene ortholog accession number orf19.5963 expression in Candida parapsilosis CLIB214 at 50 uM after 2 hrs by microarray based transcriptional profiling relative to control; type: functional; method in brief: as §4
[15] = tested on: Candida parapsilosis; assay: Increase in CGD gene ortholog accession number orf19.3185 expression in Candida parapsilosis CLIB214 at 50 uM after 2 hrs by microarray based transcriptional profiling relative to control; type: functional; method in brief: as §4
[16] = tested on: Candida parapsilosis; assay: Decrease in CGD gene ortholog accession number orf19.6281 expression in Candida parapsilosis CLIB214 at 50 uM after 2 hrs by microarray based transcriptional profiling relative to control; type: functional; method in brief: as §2
[17] = tested on: Candida parapsilosis; assay: Decrease in CGD gene ortholog accession number orf19.6687 expression in Candida parapsilosis CLIB214 at 50 uM after 2 hrs by microarray based transcriptional profiling relative to control; type: functional; method in brief: as §4
[18] = tested on: Candida parapsilosis; assay: Reduction in ERG9 gene expression in Candida parapsilosis CLIB214 by RT-PCR; type: functional, organism-based; method in brief: as §1
[19] = tested on: Candida parapsilosis; assay: Decrease in CGD gene ortholog accession number orf19.194 expression in Candida parapsilosis CLIB214 at 50 uM after 2 hrs by microarray based transcriptional profiling relative to control; type: functional; method in brief: as §2
[20] = tested on: Candida parapsilosis; assay: Antifungal activity against Candida parapsilosis CLIB214 assessed as growth inhibition at 50 uM added 4 hrs after […] growth; type: functional, organism-based; method in brief: as §3
[21] = tested on: Candida parapsilosis; assay: Increase in CGD gene ortholog accession number orf19.6018 expression in Candida parapsilosis CLIB214 at 50 uM after 2 hrs by microarray based transcriptional profiling relative to control; type: functional; method in brief: as §4
[22] = tested on: Candida parapsilosis; assay: Decrease in CGD gene ortholog accession number orf19.5212 expression in Candida parapsilosis CLIB214 at 50 uM after 2 hrs by microarray based transcriptional profiling relative to control; type: functional; method in brief: as §2
[23] = tested on: Candida parapsilosis; assay: Increase in HAS1 gene expression in Candida parapsilosis CLIB214 at 50 uM after 2 hrs by microarray based transcriptional profiling relative to control; type: functional; method in brief: as §5
[24] = tested on: Candida parapsilosis; assay: Decrease in CGD gene ortholog accession number orf19.530 expression in Candida parapsilosis CLIB214 at 50 uM after 2 hrs by microarray based transcriptional profiling relative to control; type: functional; method in brief: as §2
[25] = tested on: Candida parapsilosis; assay: Effect on GDH2 gene expression in Candida parapsilosis CLIB214 by microarray based transcriptional profiling; type: functional, organism-based; method in brief: as §4
[26] = tested on: Candida parapsilosis; assay: Increase in GenBank accession number NP_943633.1 expression in Candida parapsilosis CLIB214 at 50 uM after 2 hrs by microarray based transcriptional profiling relative to control; type: functional; method in brief: as §5

Compound: CC(C)=CCC/C(C)=C/CC/C(C)=C/CO [FARNESOL]
- fold change (FC) [1]: 1.54
- fold change (FC) [2]: 2.21
- Activity [3]: inactive
- inhibition at 50 µM [4]: 25.5%
- fold change (FC) [5]: 1.67
- inhibition at 50 µM [6]: 71%
- fold change (FC) [7]: 1.66
- fold change (FC) [8]: 3.16
- fold change (FC) [9]: 1.6
- fold change (FC) [10]: 1.62
- fold change (FC) [11]: 1.81
- fold change (FC) [12]: 2.89
- fold change (FC) [13]: 1.79
- fold change (FC) [14]: 1.68
- fold change (FC) [15]: 1.6
- fold change (FC) [16]: 1.72
- fold change (FC) [17]: 2.26
- Activity [18]: Active
- fold change (FC) [19]: 1.84
- Activity [20]: Active
- fold change (FC) [21]: 2.07
- fold change (FC) [22]: 2.33
- fold change (FC) [23]: 1.7
- fold change (FC) [24]: 1.89
- Activity [25]: inactive
- fold change (FC) [26]: 2.81
